Key:
Assay type in all cases: functional
UO-31 = test: Growth inhibition of human UO31 cells assessed as cell viability at 0.1 uM incubated for 48 hrs by sulforhodamine B assay; conditions: UO-31, 48 h, read-out: Activity
SF-539 [1] = test: Growth inhibition of human SF539 cells assessed as cell viability at 0.001 uM incubated for 48 hrs by sulforhodamine B assay relative to control; conditions: SF-539, 48 h, read-out: Activity
NCI-H522 = test: Growth inhibition of human NCI-H522 cells assessed as cell viability at 1 uM incubated for 48 hrs by sulforhodamine B assay; conditions: NCI-H522, 48 h, read-out: Activity
PC-3 = test: Growth inhibition of human PC3 cells assessed as cell viability at 0.001 uM incubated for 48 hrs by sulforhodamine B assay relative to control; conditions: PC-3, 48 h, read-out: Activity
UACC-257 = test: Growth inhibition of human UACC257 cells assessed as cell viability at 0.1 uM incubated for 48 hrs by sulforhodamine B assay; conditions: UACC-257, 48 h, read-out: Activity
MCF7 [2] = test: Growth inhibition of human MCF7 cells assessed as cell viability at 1 uM incubated for 48 hrs by sulforhodamine B assay; conditions: MCF7, 48 h, read-out: Activity
DU-145 [3] = test: Growth inhibition of human DU145 cells assessed as cell viability at 0.1 uM incubated for 48 hrs by sulforhodamine B assay; conditions: DU-145, 48 h, read-out: Activity
SNB-19 = test: Growth inhibition of human SNB19 cells assessed as cell viability at 100 uM incubated for 48 hrs by sulforhodamine B assay; conditions: SNB-19, 48 h, read-out: Activity
TK-10 = test: Growth inhibition of human TK10 cells assessed as cell viability at 0.1 uM incubated for 48 hrs by sulforhodamine B assay; conditions: TK-10, 48 h, read-out: Activity
HCC 2998 = test: Growth inhibition of human HCC2998 cells assessed as cell viability at 0.1 uM incubated for 48 hrs by sulforhodamine B assay; conditions: HCC 2998, 48 h, read-out: Activity
786-0 = test: Growth inhibition of human 786-0 cells incubated for 48 hrs by sulforhodamine B assay; conditions: 786-0, 48 h
Summary of the method: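 NCI-60 five-dose mode: five tenfold dilutions (0.01, 0.1, 1, 10, 100 µM) are applied for 48 h to cells in RPMI 1640 with 5% FBS at 37 °C. Endpoint is TCA fixation with sulforhodamine B read at 515 nm. % growth comes from the 0 h and control absorbances. GI50 is the concentration giving a 50% reduction in net cell growth.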

MDA-MB-435 = test: Growth inhibition of human MDA-MB-435 cells assessed as cell viability at 1 uM incubated for 48 hrs by sulforhodamine B assay; conditions: MDA-MB-435, 48 h, read-out: Activity
COLO 205 = test: Growth inhibition of human COLO205 cells assessed as cell viability at 0.001 uM incubated for 48 hrs by sulforhodamine B assay relative to control; conditions: COLO 205, 48 h, read-out: Activity
HCT-116 = test: Growth inhibition of human HCT116 cells assessed as cell viability at 0.001 uM incubated for 48 hrs by sulforhodamine B assay relative to control; conditions: HCT-116, 48 h, read-out: Activity
SF-295 = test: Growth inhibition of human SF295 cells incubated for 48 hrs by sulforhodamine B assay; conditions: SF-295, 48 h
Summary of the method: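 NCI-60 five-dose SRB assay. Cells were exposed for 48 h to tenfold dilutions of 0.01, 0.1, 1, 10 and 100 µM, in RPMI 1640 with 5% FBS. Plates fixed with TCA at the time of drug addition served as the time-zero reference. GI50 is the concentration giving a 50% reduction in net growth. TGI is total growth inhibition. LC50 is a net 50% loss of the initial cells.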

Malme-3M = test: Growth inhibition of human MALME-3M cells assessed as cell viability at 0.001 uM incubated for 48 hrs by sulforhodamine B assay relative to control; conditions: read-out: Activity
MCF7 [4] = test: Growth inhibition of human MCF7 cells assessed as cell viability at 100 uM incubated for 48 hrs by sulforhodamine B assay; conditions: MCF7, 48 h, read-out: Activity
DU-145 [5] = test: Growth inhibition of human DU145 cells assessed as cell viability at 100 uM incubated for 48 hrs by sulforhodamine B assay; conditions: DU-145, 48 h, read-out: Activity
UACC-62 = test: Growth inhibition of human UACC62 cells assessed as cell viability at 100 uM incubated for 48 hrs by sulforhodamine B assay; conditions: UACC-62, 48 h, read-out: Activity
HOP-62 = test: Growth inhibition of human HOP62 cells assessed as cell viability at 0.1 uM incubated for 48 hrs by sulforhodamine B assay; conditions: HOP-62, 48 h, read-out: Activity
MDA-MB-231 = test: Growth inhibition of human MDA-MB-231 cells assessed as cell viability at 0.001 uM incubated for 48 hrs by sulforhodamine B assay relative to control; conditions: MDA-MB-231, 48 h, read-out: Activity
SF-268 = test: Growth inhibition of human SF268 cells assessed as cell viability at 1 uM incubated for 48 hrs by sulforhodamine B assay; conditions: SF-268, 48 h, read-out: Activity
NCI/ADR-RES = test: Growth inhibition of human NCI/ADR-RES cells incubated for 48 hrs by sulforhodamine B assay
Summary of the method: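 NCI-60 five-dose SRB assay in RPMI 1640 with 5% FBS, 37 °C, 5% CO2. Compound given at five tenfold dilutions, 0.01–100 µM, for 48 h. Adherent cells fixed with TCA, suspension cells with 16% final TCA. Bound SRB read at 515 nm and growth calculated against time-zero and untreated controls. GI50 taken from dose–response curves as the concentration giving a 50% decrease in net cell growth.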

SF-539 [6] = test: Growth inhibition of human SF539 cells assessed as cell viability at 1 uM incubated for 48 hrs by sulforhodamine B assay; conditions: SF-539, 48 h, read-out: Activity
NCI-H322M = test: Growth inhibition of human NCI-H322M cells assessed as cell viability at 100 uM incubated for 48 hrs by sulforhodamine B assay; conditions: read-out: Activity
KM12 = test: Growth inhibition of human KM12 cells assessed as cell viability at 100 uM incubated for 48 hrs by sulforhodamine B assay; conditions: KM12, 48 h, read-out: Activity
IGROV-1 = test: Growth inhibition of human IGROV1 cells assessed as cell viability at 100 uM incubated for 48 hrs by sulforhodamine B assay; conditions: IGROV-1, 48 h, read-out: Activity
[7] = read-out: LC50 (the source's name)
[8] = read-out: pLC50 (the source's name) (converted)

## CC1=C(C(=O)OCc2ccccc2)C(c2ccc3c(c2)OCO3)n2c(nc3ccccc32)N1 (racemic)
UO-31
  viability at 0.1 µM: 93%
SF-539 [1]
  viability at 0.001 µM: 91%
NCI-H522
  viability at 1 µM: 3%
PC-3
  viability at 0.001 µM: 89%
UACC-257
  viability at 0.1 µM: 91%
MCF7 [2]
  viability at 1 µM: 14%
DU-145 [3]
  viability at 0.1 µM: 109%
SNB-19
  viability at 100 µM: 28%
TK-10
  viability at 0.1 µM: 91%
HCC 2998
  viability at 0.1 µM: 96%
786-0; read-out: GI50
  GI50: 0.47 µM
786-0; [7]
  CC50: > 100 µM
786-0; read-out: TGI
  TGI: > 100 µM
786-0; read-out: pGI50 (converted)
  GI50: 0.468 µM
786-0; [8]
  CC50: > 100 µM
786-0; read-out: pTGI
  TGI: > 100 µM
MDA-MB-435
  viability at 1 µM: -39%
COLO 205
  viability at 0.001 µM: 95%
HCT-116
  viability at 0.001 µM: 96%
SF-295; read-out: GI50
  GI50: 0.33 µM
SF-295; read-out: LC50
  LC50 (concentration causing 50% net loss of initial cells): > 100 µM
SF-295; read-out: TGI
  TGI: > 100 µM
SF-295; read-out: pGI50 (converted)
  GI50: 0.331 µM
SF-295; read-out: pLC50 (converted)
  LC50 (concentration causing 50% net loss of initial cells): > 100 µM
SF-295; read-out: pTGI
  TGI: > 100 µM
Malme-3M
  viability at 0.001 µM: 94%
MCF7 [4]
  viability at 100 µM: 7%
DU-145 [5]
  viability at 100 µM: 41%
UACC-62
  viability at 100 µM: 30%
HOP-62
  viability at 0.1 µM: 96%
MDA-MB-231
  viability at 0.001 µM: 97%
SF-268
  viability at 1 µM: 32%
NCI/ADR-RES; read-out: GI50
  GI50: 0.33 µM
NCI/ADR-RES; [7]
  CC50: > 100 µM
NCI/ADR-RES; read-out: TGI
  TGI: > 100 µM
NCI/ADR-RES; read-out: pGI50 (converted)
  GI50: 0.331 µM
NCI/ADR-RES; [8]
  CC50: > 100 µM
NCI/ADR-RES; read-out: pTGI
  TGI: > 100 µM
SF-539 [6]
  viability at 1 µM: 13%
NCI-H322M
  viability at 100 µM: 50%
KM12
  viability at 100 µM: 18%
IGROV-1
  viability at 100 µM: 29%
